The values that follow come from PubChem BioAssay AID493015 (Southern Research Specialized Biocontainment Screening …, 2011).

In general, CC50 refers to the concentration giving 50% cytotoxicity.

The subject of this assay is HEp-2 cells, viability, luminescence (cytotoxicity counter-screen). The assay is described as follows: HEp-2 cell cytotoxicity, dose response, cytotoxicity control for RSV inhibitor project, synthesized compounds, set 4 (AID 493015). The gist of the method: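 Assay system: HEp-2 cells / Medium: DMEM/F12 plus heat-inactivated FBS / Dosing: 8-point 1:2 series, 50–0.39 µM, 0.5% DMSO / Schedule: 6-day compound exposure, 37 °C / Detection: CellTiter-Glo luminescence / Replicates: each concentration tested in triplicate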

The source made the active and inactive calls.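 Rule for the calls: active = cell viability under 70% at any tested dose, a measure not printed in our tables; inactive = the rest.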

In the case of `COc1ccccc1CNC(=O)C1CCN(S(=O)(=O)c2cccc3nonc23)CC1`, the CC50 was > 50 µM (inactive).

For `Cc1ccc2c(c1)CCN2C(=O)[C@@H]1CCCN1S(=O)(=O)c1cccc2cccnc12`, the CC50 is 18.1 µM.

In the case of `CC(C)c1ccccc1NC(=O)[C@@H]1CCCN1S(=O)(=O)c1cccc2cccnc12`, the CC50 was 16.5 µM.

Regarding `Cc1cccc(NC(=O)[C@@H]2CCCN2S(=O)(=O)c2cccc3cccnc23)c1`, the CC50 was 27.6 µM.

As to `O=C(Nc1ccccc1)[C@@H]1CCCN1S(=O)(=O)c1cccc2cccnc12`, the half-maximal cytotoxic concentration (CC50) was 49 µM.
